In ChEMBL document CHEMBL3351540, “Novel antiproliferative chimeric compounds with marked histone deacetylase inhibitory activity” (ACS Med Chem Lett, 2014):
Active and inactive are the calls of the source. No cut-off for these calls is given here.

Tests used:
[1] = Cell cycle arrest in human U937 cells assessed as block at G1 phase at 5 uM after 24 to 96 hrs using propidium iodide staining by FACScan flow cytometry; assay type: functional, cell-based; conditions: U-937
[2] = tested on: MCF7; assay: Cell cycle arrest in human MCF7 cells assessed as block at G2 phase at 5 uM after 24 to 96 hrs using propidium iodide staining by FACScan flow cytometry
[3] = tested on: K562; assay: Cell cycle arrest in human K562 cells assessed as block at G2-M phase at 40 uM after 24 hrs using propidium iodide staining by FACScan flow cytometry; assay type: functional, cell-based
[4] = tested on: U-937; assay: Induction of apoptosis in human U937 cells using annexin-V/PI staining after 48 hrs by flow cytometry; assay type: functional, cell-based
How it was run: (§1)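 U937 cells treated with 5 μM compound for 48 h, with SAHA at 5 μM as positive control. Apoptosis and necrosis measured by annexin V/PI double staining and flow cytometry. Triplicate points, SD error bars.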

[5] = tested on: MCF7; assay: Antiproliferative activity against human MCF7 cells assessed as reduction in doubling time at 5 uM after 10 to 18 hrs by real-time mode analysis; assay type: functional, cell-based
How it was run: (§2)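 Real-time proliferation of MCF-7 cells treated with 5 μM compound, recorded as cell index versus time over 36 h. Doubling time was calculated over the 10−18 h interval.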

[6] = tested on: K562; assay: Induction of apoptosis in human K562 cells using annexin-V/PI staining by flow cytometry; assay type: functional, cell-based
How it was run: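 K562 cells treated for 48 h; apoptosis scored by annexin V test. AC50 is the concentration inducing apoptosis in 50% of cells. Triplicate points, SD error bars.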

[7] = tested on: K562; assay: Cell cycle arrest in human K562 cells assessed as block at G1 phase at 40 uM after 24 hrs using propidium iodide staining by FACScan flow cytometry; assay type: functional, cell-based
[8] = tested on: MCF7; assay: Cell cycle arrest in human MCF7 cells assessed as block at G2-M phase at 5 uM after 24 to 96 hrs using propidium iodide staining by FACScan flow cytometry; assay type: functional, cell-based
[9] = Cell cycle arrest in human U937 cells assessed as block at G1 phase at 5 uM after 24 to 96 hrs using propidium iodide staining by FACScan flow cytometry; conditions: U-937
[10] = tested on: K562; assay: Antiproliferative activity against human K562 cells assessed as growth inhibition after 48 hrs by trypan blue dye exclusion method; assay type: functional, cell-based; conditions: K562, 48 h
[11] = biological target: Histone deacetylase 1 (Homo sapiens, UniProt Q13547); assay: Inhibition of human recombinant HDAC1 using modified Boc-Lys(Ac)-AMC MAL as substrate after 1 hr by fluorescent activity assay
Chain of Histone deacetylase 1 (Q13547 whole entry): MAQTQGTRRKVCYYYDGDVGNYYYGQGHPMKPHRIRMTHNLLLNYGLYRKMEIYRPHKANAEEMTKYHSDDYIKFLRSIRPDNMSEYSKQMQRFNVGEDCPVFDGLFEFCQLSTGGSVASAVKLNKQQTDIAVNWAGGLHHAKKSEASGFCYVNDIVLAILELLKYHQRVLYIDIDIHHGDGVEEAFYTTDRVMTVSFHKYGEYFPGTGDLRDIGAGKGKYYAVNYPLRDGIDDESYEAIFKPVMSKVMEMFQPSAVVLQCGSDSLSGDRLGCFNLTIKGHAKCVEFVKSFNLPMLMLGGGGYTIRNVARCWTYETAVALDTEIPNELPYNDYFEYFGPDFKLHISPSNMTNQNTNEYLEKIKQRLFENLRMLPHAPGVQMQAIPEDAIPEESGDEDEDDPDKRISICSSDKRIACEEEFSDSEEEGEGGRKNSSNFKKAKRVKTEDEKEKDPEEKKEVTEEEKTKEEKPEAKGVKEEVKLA

[12] = biological target: Histone deacetylase 4 (Homo sapiens, UniProt P56524); assay: Inhibition of human recombinant HDAC4 using (S)-[5-Acetylamino-1-(2-oxo-4-trifluorometyl-2Hchromen-7-ylcarbamoyl)pentl]carbami acid tert-Butyl Ester as substrate after 1 hr by fluorescent activity assay
Chain of Histone deacetylase 4 (P56524 whole entry): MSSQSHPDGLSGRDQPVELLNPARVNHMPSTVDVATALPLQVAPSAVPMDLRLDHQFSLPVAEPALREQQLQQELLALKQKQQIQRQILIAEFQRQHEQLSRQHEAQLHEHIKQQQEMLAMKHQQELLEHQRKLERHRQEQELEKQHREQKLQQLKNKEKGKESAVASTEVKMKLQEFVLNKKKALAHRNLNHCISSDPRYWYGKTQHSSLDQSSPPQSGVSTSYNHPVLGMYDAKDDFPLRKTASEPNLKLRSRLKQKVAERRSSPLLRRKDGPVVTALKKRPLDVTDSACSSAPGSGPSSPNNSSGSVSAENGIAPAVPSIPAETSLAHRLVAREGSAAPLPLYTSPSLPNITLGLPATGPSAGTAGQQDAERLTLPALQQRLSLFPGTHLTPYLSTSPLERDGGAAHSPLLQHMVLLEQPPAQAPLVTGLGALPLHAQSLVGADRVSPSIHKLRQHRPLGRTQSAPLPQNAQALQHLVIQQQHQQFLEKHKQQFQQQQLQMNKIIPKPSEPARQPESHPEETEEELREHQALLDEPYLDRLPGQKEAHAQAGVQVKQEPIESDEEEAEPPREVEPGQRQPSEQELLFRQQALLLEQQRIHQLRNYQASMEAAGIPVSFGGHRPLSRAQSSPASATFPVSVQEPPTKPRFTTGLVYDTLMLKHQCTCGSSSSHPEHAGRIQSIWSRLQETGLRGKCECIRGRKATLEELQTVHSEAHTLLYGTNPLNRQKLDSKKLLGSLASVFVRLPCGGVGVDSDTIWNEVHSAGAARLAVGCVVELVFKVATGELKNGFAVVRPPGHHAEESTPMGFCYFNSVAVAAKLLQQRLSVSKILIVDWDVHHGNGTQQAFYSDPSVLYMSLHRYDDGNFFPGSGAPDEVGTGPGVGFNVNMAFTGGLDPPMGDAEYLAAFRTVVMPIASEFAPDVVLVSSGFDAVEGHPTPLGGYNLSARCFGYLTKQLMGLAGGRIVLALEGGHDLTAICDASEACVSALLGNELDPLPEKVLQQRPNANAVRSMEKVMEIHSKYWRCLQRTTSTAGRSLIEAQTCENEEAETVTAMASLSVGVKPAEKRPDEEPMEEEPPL

[13] = biological target: T1, Protein deacetylase HDAC6 (Homo sapiens, UniProt Q9UBN7); assay: Inhibition of human recombinant HDAC6 using Z-MAL as substrate after 1 hr by fluorescent activity assay
T1 sequence (Q9UBN7 whole entry): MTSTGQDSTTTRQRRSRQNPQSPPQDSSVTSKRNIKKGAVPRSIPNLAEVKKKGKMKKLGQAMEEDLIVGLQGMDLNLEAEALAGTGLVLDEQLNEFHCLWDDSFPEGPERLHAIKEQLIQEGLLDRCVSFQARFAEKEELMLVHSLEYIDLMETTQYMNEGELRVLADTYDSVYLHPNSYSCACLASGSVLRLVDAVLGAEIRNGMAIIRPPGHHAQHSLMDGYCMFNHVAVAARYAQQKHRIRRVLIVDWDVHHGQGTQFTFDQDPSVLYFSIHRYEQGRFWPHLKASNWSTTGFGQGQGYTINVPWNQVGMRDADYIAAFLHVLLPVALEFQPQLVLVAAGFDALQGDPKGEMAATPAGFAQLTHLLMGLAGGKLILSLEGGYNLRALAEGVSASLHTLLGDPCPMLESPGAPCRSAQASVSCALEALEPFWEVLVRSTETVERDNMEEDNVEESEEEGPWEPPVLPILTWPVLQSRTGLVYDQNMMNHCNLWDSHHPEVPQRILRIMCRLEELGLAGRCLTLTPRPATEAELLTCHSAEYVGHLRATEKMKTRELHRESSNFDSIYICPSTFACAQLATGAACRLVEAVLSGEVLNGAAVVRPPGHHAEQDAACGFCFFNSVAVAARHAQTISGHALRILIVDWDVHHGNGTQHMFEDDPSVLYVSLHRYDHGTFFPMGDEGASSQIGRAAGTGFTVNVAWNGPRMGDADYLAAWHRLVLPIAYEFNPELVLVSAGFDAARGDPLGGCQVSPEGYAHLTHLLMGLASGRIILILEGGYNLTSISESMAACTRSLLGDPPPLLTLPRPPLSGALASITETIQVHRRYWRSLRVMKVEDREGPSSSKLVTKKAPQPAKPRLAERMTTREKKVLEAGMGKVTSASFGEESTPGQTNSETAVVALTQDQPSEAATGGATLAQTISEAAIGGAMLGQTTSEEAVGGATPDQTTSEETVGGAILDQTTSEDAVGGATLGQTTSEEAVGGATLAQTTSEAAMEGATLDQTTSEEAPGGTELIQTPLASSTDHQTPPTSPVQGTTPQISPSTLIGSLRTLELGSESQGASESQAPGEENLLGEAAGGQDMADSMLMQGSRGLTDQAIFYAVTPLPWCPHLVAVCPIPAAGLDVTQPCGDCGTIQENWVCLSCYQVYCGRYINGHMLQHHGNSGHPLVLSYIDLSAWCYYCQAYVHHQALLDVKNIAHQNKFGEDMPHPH

[14] = tested on: MCF7; assay: Antimigratory activity against human MCF7 cells assessed as reduction in slope values at 5 uM up to 24 hrs by real-time mode analysis; assay type: functional; design: scale not given: the % may be the effect or the level left
How it was run: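 MCF-7 cells exposed to 5 μM compound and tracked in real time as cell index versus time over 27 h. Migration was expressed as the slope of the cell index within 24 h.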

[15] = tested on: U-937; assay: Induction of apoptosis in human U937 cells using annexin-V/PI staining after 48 hrs by flow cytometry relative to SAHA; assay type: functional; how it was run: as §1
[16] = tested on: K562; assay: Ratio of SAHA AC50 to compound AC50 for human K562 cells using annexin-V/PI staining by flow cytometry; assay type: functional
[17] = tested on: MCF7; assay: Antiproliferative activity against human MCF7 cells at 5 uM after 10 hrs by real-time mode analysis; assay type: functional, cell-based; how it was run: as §2

Row | SMILES | Activity [3] | AC50 [6] [µM] | Activity [7] | IC50 [10] [µM] | IC50 [11] [µM] | further results
1 | O=C(CCCCCCC(=O)Nc1ccccc1)NO [VORINOSTAT] | Active | 10 | Active |  |  | Activity [1]: Active; Activity [2]: Active; Activity [4]: Active; Activity [5]: Active; Activity [8]: Active; Activity [9]: Active
2 | Oc1ccc(-c2ccc(-c3cc(O)cc(O)c3)cc2)cc1 |  | > 50 |  |  |  | 
3 | COc1cc(/C=C\c2ccc(OC)c(N)c2)cc(OC)c1 |  | 0.25 |  | 0.025 |  | 
4 | O=C(CCCCCNC(=O)c1ccc(-c2ccc(-c3cc(O)cc(O)c3)cc2)cc1)NO |  | 38 |  | 6 | 0.9 | 
5 | O=C(CCCCCCNC(=O)c1ccc(-c2ccc(-c3cc(O)cc(O)c3)cc2)cc1)NO |  | 16 |  | 2.5 | 15.7 | 
6 | O=C(NO)c1ccc(-c2ccc(-c3cc(O)cc(O)c3)cc2)cc1 |  | > 50 |  | 20 | 8.9 | 
7 | COc1cc(/C=C\c2ccc(OC)c(NC(=O)CCCCCCC(=O)NO)c2)cc(OC)c1 | Active | 40 | Active | 7.5 | 2.1 | IC50 [12]: 7.6 µM; IC50 [13]: 1.6 µM
8 | COc1cc(/C=C/c2ccc(OC)c(NC(=O)CCCCCCC(=O)NO)c2)cc(OC)c1 |  | 5 |  | 0.7 | 0.8 | Activity [1]: Active; Activity [2]: Active; IC50 [12]: 9.8 µM; Activity [14]: 25%; fold change (FC) [15]: 2; Ratio [16]: 2; Activity [5]: Active; Activity [8]: Active; Activity [9]: Active; Activity [17]: Active; IC50 [13]: 1.3 µM
9 | COc1cc(/C=C/c2ccc(OC)c(N)c2)cc(OC)c1 | Active | 20 | Active | 2.5 |  | 
